Source: ChEMBL document CHEMBL1817648, “Synthesis and in vitro antibacterial activity of a series of novel gatifloxacin derivatives” (Eur J Med Chem, 2011)
In brackets after ≈: the same amount, converted by molar mass.

Legend:
Streptococcus pneumoniae [1] = test: Antibacterial activity against Streptococcus pneumoniae 08-2 after 18 to 24 hrs by NCCLS M100-S11 two fold serial dilution method; assay type: functional
Klebsiella pneumoniae [2] = test: Antibacterial activity against Klebsiella pneumoniae 09-23 after 18 to 24 hrs by NCCLS M100-S11 two fold serial dilution method; assay type: functional
Streptococcus pneumoniae [3] = test: Antibacterial activity against Streptococcus pneumoniae 08-4 after 18 to 24 hrs by NCCLS M100-S11 two fold serial dilution method; assay type: functional
Klebsiella pneumoniae [4] = test: Antibacterial activity against Klebsiella pneumoniae 09-22 after 18 to 24 hrs by NCCLS M100-S11 two fold serial dilution method; assay type: functional
[5] = test system: Staphylococcus epidermidis; test: Antibacterial activity against methicillin-sensitive Staphylococcus epidermidis 09-6 after 18 to 24 hrs by NCCLS M100-S11 two fold serial dilution method; assay type: functional
Outline: (§1)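 Two-fold serial dilution in agar medium. MIC read as the lowest concentration giving complete inhibition of bacterial growth after incubation at 35 °C for 18–24 h.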

Escherichia coli [6] = test: Antibacterial activity against Escherichia coli ATCC 25922 after 18 to 24 hrs by NCCLS M100-S11 two fold serial dilution method; assay type: functional; conditions: ATCC25922
Staphylococcus aureus [7] = test: Antibacterial activity against methicillin-resistant Staphylococcus aureus 08-1 after 18 to 24 hrs by NCCLS M100-S11 two fold serial dilution method; assay type: functional; outline: as §1
Pseudomonas aeruginosa [8] = test: Antibacterial activity against Pseudomonas aeruginosa 09-34 after 18 to 24 hrs by NCCLS M100-S11 two fold serial dilution method; assay type: functional
Enterococcus faecium [9] = test: Antibacterial activity against Enterococcus faecium 08-2 after 18 to 24 hrs by NCCLS M100-S11 two fold serial dilution method; assay type: functional
Pseudomonas aeruginosa [10] = test: Ratio of levofloxacin MIC to compound MIC for Pseudomonas aeruginosa 09-34; assay type: functional
Pseudomonas aeruginosa [11] = test: Antibacterial activity against Pseudomonas aeruginosa ATCC 27853 after 18 to 24 hrs by NCCLS M100-S11 two fold serial dilution method; assay type: functional
Pseudomonas aeruginosa [12] = test: Ratio of levofloxacin MIC to compound MIC for Pseudomonas aeruginosa 09-33; assay type: functional
[13] = test system: Staphylococcus epidermidis; test: Antibacterial activity against methicillin-resistant Staphylococcus epidermidis 09-4 after 18 to 24 hrs by NCCLS M100-S11 two fold serial dilution method; assay type: functional; outline: as §1
Escherichia coli [14] = test: Antibacterial activity against Escherichia coli 08-21 after 18 to 24 hrs by NCCLS M100-S11 two fold serial dilution method; assay type: functional
Escherichia coli [15] = test: Antibacterial activity against Escherichia coli 08-22 after 18 to 24 hrs by NCCLS M100-S11 two fold serial dilution method; assay type: functional
[16] = Cytotoxicity against african green monkey Vero cells after 72 hrs by MTT assay; assay type: cell-based; conditions: chlorocebus sabaeus
Outline: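 Vero cells were kept in Minimum Essential Medium with Earle's salts plus 10% fetal bovine serum at 37 °C under 5% CO₂. Cells were seeded at 1 × 10⁴ per well and allowed to recover 24 h. Medium was then replaced with assay medium containing compound or no drug, and cells were exposed for 72 h. CC₅₀ is the 50% cellular cytotoxic concentration.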

Pseudomonas aeruginosa [17] = test: Ratio of levofloxacin MIC to compound MIC for Pseudomonas aeruginosa ATCC 27853; assay type: functional
Enterococcus faecalis [18] = test: Antibacterial activity against Enterococcus faecalis 08-10 after 18 to 24 hrs by NCCLS M100-S11 two fold serial dilution method; assay type: functional
Pseudomonas aeruginosa [19] = test: Antibacterial activity against Pseudomonas aeruginosa 09-32 after 18 to 24 hrs by NCCLS M100-S11 two fold serial dilution method; assay type: functional
Staphylococcus aureus [20] = test: Antibacterial activity against methicillin-sensitive Staphylococcus aureus 08-1 after 18 to 24 hrs by NCCLS M100-S11 two fold serial dilution method; assay type: functional
Staphylococcus aureus [21] = test: Antibacterial activity against Staphylococcus aureus ATCC 25923 after 18 to 24 hrs by NCCLS M100-S11 two fold serial dilution method; assay type: functional; conditions: ATCC25923
Pseudomonas aeruginosa [22] = test: Antibacterial activity against Pseudomonas aeruginosa 09-33 after 18 to 24 hrs by NCCLS M100-S11 two fold serial dilution method; assay type: functional
Enterococcus faecium [23] = test: Antibacterial activity against Enterococcus faecium 08-7 after 18 to 24 hrs by NCCLS M100-S11 two fold serial dilution method; assay type: functional
Enterococcus faecalis [24] = test: Antibacterial activity against Enterococcus faecalis 08-12 after 18 to 24 hrs by NCCLS M100-S11 two fold serial dilution method; assay type: functional
[25] = test system: Staphylococcus epidermidis; test: Antibacterial activity against methicillin-sensitive Staphylococcus epidermidis 09-3 after 18 to 24 hrs by NCCLS M100-S11 two fold serial dilution method; assay type: functional; outline: as §1
Pseudomonas aeruginosa [26] = test: Ratio of levofloxacin MIC to compound MIC for Pseudomonas aeruginosa 09-32; assay type: functional

Compound | MIC (Streptococcus pneumoniae [1]) [µg/mL] | MIC (Klebsiella pneumoniae [2]) [µg/mL] | MIC (Streptococcus pneumoniae [3]) [µg/mL] | MIC (Klebsiella pneumoniae [4]) [µg/mL] | MIC [5] [µg/mL] | MIC (Escherichia coli [6]) [µg/mL] | MIC (Staphylococcus aureus [7]) [µg/mL] | MIC (Pseudomonas aeruginosa [8]) [µg/mL] | MIC (Enterococcus faecium [9]) [µg/mL] | MIC (Pseudomonas aeruginosa [11]) [µg/mL] | MIC [13] [µg/mL] | MIC (Escherichia coli [14]) [µg/mL] | MIC (Escherichia coli [15]) [µg/mL] | CC50 at 72 h [16] [µg/mL] | MIC (Enterococcus faecalis [18]) [µg/mL] | MIC (Pseudomonas aeruginosa [19]) [µg/mL] | MIC (Staphylococcus aureus [20]) [µg/mL] | MIC (Staphylococcus aureus [21]) [µg/mL] | MIC (Pseudomonas aeruginosa [22]) [µg/mL] | MIC (Enterococcus faecium [23]) [µg/mL] | also measured
COc1c(N2CCN(CC/C(C)=N/Nc3ccccc3)C(C)C2)c(F)cc2c(=O)c(C(=O)O)cn(C3CC3)c12 (centres undefined) | 0.5 (≈ 0.933 µM) | 1 (≈ 1.87 µM) | 0.25 (≈ 0.467 µM) | 0.5 (≈ 0.933 µM) | 0.25 (≈ 0.467 µM) | 0.25 (≈ 0.467 µM) | 0.25 (≈ 0.467 µM) | 0.25 (≈ 0.467 µM) | 0.5 (≈ 0.933 µM) | 0.5 (≈ 0.933 µM) | 0.06 (≈ 0.112 µM) | 1 (≈ 1.87 µM) | 1 (≈ 1.87 µM) | 62.5 (≈ 117 µM) | 0.5 (≈ 0.933 µM) | 0.5 (≈ 0.933 µM) | 0.125 (≈ 0.233 µM) | 0.06 (≈ 0.112 µM) | 0.5 (≈ 0.933 µM) | 0.5 (≈ 0.933 µM) | Ratio (Pseudomonas aeruginosa [10]): 2; Ratio (Pseudomonas aeruginosa [12]): 2; Ratio (Pseudomonas aeruginosa [17]): 2; MIC (Enterococcus faecalis [24]): 1 µg/mL (≈ 1.87 µM); MIC [25]: 0.06 µg/mL (≈ 0.112 µM); Ratio (Pseudomonas aeruginosa [26]): 2
COc1c(N2CCN(CCC(C)=O)C(C)C2)c(F)cc2c(=O)c(C(=O)O)cn(C3CC3)c12 (centres undefined) | 4 (≈ 8.98 µM) | 0.5 (≈ 1.12 µM) | 0.25 (≈ 0.561 µM) | 0.5 (≈ 1.12 µM) | 0.25 (≈ 0.561 µM) | 0.5 (≈ 1.12 µM) | 0.5 (≈ 1.12 µM) | 0.5 (≈ 1.12 µM) | 4 (≈ 8.98 µM) | 1 (≈ 2.24 µM) | 0.25 (≈ 0.561 µM) | 4 (≈ 8.98 µM) | 0.5 (≈ 1.12 µM) | 9.84 (≈ 22.1 µM) | 4 (≈ 8.98 µM) | 0.25 (≈ 0.561 µM) | 0.25 (≈ 0.561 µM) | 0.06 (≈ 0.135 µM) | 4 (≈ 8.98 µM) | 4 (≈ 8.98 µM) | MIC (Enterococcus faecalis [24]): 4 µg/mL (≈ 8.98 µM); MIC [25]: 0.25 µg/mL (≈ 0.561 µM)
COc1c(N2CCN(CCC#N)C(C)C2)c(F)cc2c(=O)c(C(=O)O)cn(C3CC3)c12 (centres undefined) | 32 (≈ 74.7 µM) | 32 (≈ 74.7 µM) | 4 (≈ 9.34 µM) | 32 (≈ 74.7 µM) | 2 (≈ 4.67 µM) | 16 (≈ 37.3 µM) | 4 (≈ 9.34 µM) | 16 (≈ 37.3 µM) | 32 (≈ 74.7 µM) | 8 (≈ 18.7 µM) | 2 (≈ 4.67 µM) | 32 (≈ 74.7 µM) | 64 (≈ 149 µM) | 500 (≈ 1170 µM) | 64 (≈ 149 µM) | 4 (≈ 9.34 µM) | 4 (≈ 9.34 µM) | 2 (≈ 4.67 µM) | 128 (≈ 299 µM) | 32 (≈ 74.7 µM) | MIC (Enterococcus faecalis [24]): 32 µg/mL (≈ 74.7 µM); MIC [25]: 0.25 µg/mL (≈ 0.583 µM)
CCO/N=C(\C)CN1CCN(c2c(F)cc3c(=O)c(C(=O)O)cn(C4CC4)c3c2OC)CC1C (centres undefined) | > 128 | > 128 | 2 (≈ 4.21 µM) | > 128 | 0.25 (≈ 0.527 µM) | 128 (≈ 270 µM) | 0.25 (≈ 0.527 µM) | > 128 | > 128 | > 128 | 0.25 (≈ 0.527 µM) | > 128 | > 128 | 31.2 (≈ 65.9 µM) | > 128 | > 128 | 0.25 (≈ 0.527 µM) | 0.125 (≈ 0.263 µM) | > 128 | > 128 | MIC (Enterococcus faecalis [24]): > 128 µg/mL; MIC [25]: 0.25 µg/mL (≈ 0.527 µM)
CO/N=C(\C)CN1CCN(c2c(F)cc3c(=O)c(C(=O)O)cn(C4CC4)c3c2OC)CC1C (centres undefined) | 64 (≈ 139 µM) | > 128 | 2 (≈ 4.34 µM) | > 128 | 4 (≈ 8.69 µM) | 64 (≈ 139 µM) | > 128 | > 128 | > 128 | 32 (≈ 69.5 µM) | 0.5 (≈ 1.09 µM) | > 128 | > 128 | 49.6 (≈ 108 µM) | > 128 | 64 (≈ 139 µM) | 0.25 (≈ 0.543 µM) | 0.5 (≈ 1.09 µM) | > 128 | > 128 | MIC (Enterococcus faecalis [24]): > 128 µg/mL; MIC [25]: 0.5 µg/mL (≈ 1.09 µM)
